Assays:
[1] = Drug concentration in Sprague-Dawley rat brain at 10 mg/kg, po after 0.5 hrs by LC-MS/MS analysis; format: ADME, organism-based; details: read-out: Ct
In short: (§1)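 Brain and plasma levels (ng/mL) sampled 0.5 h after oral dosing at 10 or 30 mg/kg, alongside the ex vivo tenia tecta occupancy study.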

[2] = Volume of distribution at steady state in primate; format: ADME; details: primates; read-out: Vdss
[3] = Cmax in dog assessed as NOAEL at 25 mg/kg, po administered for 6 days; format: ADME, organism-based, Canis lupus familiaris; parameters: route oral, dose 25 mg/kg, time 6 day; details: in vivo
In short: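 Six-day dog toxicology study with oral dosing; NOAEL-level Cmax; exposures compared between sexes and between day 0 and day 5.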

[4] = Cmax in mouse assessed as NOAEL at 200 mg/kg/day, po measured after immediately administered; format: ADME, organism-based; parameters: route oral, time 13 day, dose 200 mg/kg/day; details: in vivo
[5] = Permeability across basolateral to apical side in MDCK cells; format: ADME, cell-based, Canis lupus familiaris; details: dog
[6] = […] clearance in rat at 1 mg/kg, iv and 5 mg/kg, po; format: ADME, organism-based; details: in vivo
[7] = AUC (0 to 24 hrs) in rat assessed as NOAEL at 200 mg/kg/day, po administered as repeated dose for 6 days; format: ADME, organism-based; parameters: route oral, time 6 day, dose 200 mg/kg/day; details: in vivo
[8] = Drug concentration in Sprague-Dawley rat plasma at 10 mg/kg, po after 0.5 hrs by LC-MS/MS analysis; format: ADME, organism-based; in short: as §1
[9] = Oral bioavailability in primate at 5 mg/kg; format: ADME, organism-based; details: primates, in vivo
PXR (NR1I2) = biological target: T1, PXR (NR1I2) (Homo sapiens, UniProt O75469); test: Induction of human PXR at 10 uM relative to control; format: ADME; details: read-out: Activity
T1 sequence (O75469 whole entry): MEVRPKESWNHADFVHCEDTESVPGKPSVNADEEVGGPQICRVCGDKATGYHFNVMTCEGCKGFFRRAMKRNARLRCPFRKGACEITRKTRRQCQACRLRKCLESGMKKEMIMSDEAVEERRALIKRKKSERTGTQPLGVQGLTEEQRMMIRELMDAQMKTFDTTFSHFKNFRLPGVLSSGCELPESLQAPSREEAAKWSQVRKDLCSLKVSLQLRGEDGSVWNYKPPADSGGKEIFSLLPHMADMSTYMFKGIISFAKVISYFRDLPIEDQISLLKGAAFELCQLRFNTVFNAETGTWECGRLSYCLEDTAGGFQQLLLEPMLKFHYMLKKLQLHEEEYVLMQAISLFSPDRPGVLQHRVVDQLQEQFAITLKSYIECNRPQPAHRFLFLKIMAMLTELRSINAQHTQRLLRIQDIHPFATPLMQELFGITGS
In short: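 Human PXR activation as an indirect measure of CYP3A4 induction, at 10 μM, expressed as % of rifampicin control activation.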

[10] = Cmax in dog at 0.5 mg/kg, iv and […], po; format: ADME, organism-based, Canis lupus familiaris; parameters: dose 2.5 mg/kg; details: in vivo
[11] = Cmax in human at 50 mg/day; format: ADME; parameters: dose 50 mg
[12] = Ex vivo receptor occupancy at OX1R in Sprague-Dawley rat brain tenia tecta using [3H]SB-674042 labelling at 30 mg/kg, po measured after 2 hrs by autoradiography; format: functional
In short: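 Ex vivo OX1R binding autoradiography in rat tenia tecta after a 30 mg/kg po dose; percent occupancy read at 0.5 and 2 h.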

[13] = Cmax in rat at 1 mg/kg, iv and 5 mg/kg, po; format: ADME, organism-based; parameters: dose 5 mg/kg; details: in vivo
[14] = Oral bioavailability in dog at […]; format: ADME, organism-based, Canis lupus familiaris; details: in vivo, dose 2.5 mg/kg
Orexin receptor type 2 = biological target: T2, Orexin receptor type 2 (Homo sapiens, UniProt O43614); test: Binding affinity to human OX2R
T2 sequence (O43614 whole entry): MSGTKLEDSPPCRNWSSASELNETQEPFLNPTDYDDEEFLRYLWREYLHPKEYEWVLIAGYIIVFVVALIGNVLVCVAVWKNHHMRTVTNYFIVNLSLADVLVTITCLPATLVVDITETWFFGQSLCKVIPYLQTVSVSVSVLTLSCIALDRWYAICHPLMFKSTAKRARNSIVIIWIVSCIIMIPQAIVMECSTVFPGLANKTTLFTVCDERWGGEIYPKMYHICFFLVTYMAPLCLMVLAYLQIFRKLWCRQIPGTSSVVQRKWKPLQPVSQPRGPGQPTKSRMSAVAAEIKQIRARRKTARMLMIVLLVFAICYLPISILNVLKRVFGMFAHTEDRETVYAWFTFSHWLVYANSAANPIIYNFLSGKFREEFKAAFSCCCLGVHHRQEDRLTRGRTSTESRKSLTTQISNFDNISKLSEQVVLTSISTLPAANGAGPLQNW

[15] = Cmax in mouse assessed as NOAEL at 200 mg/kg/day, po administered as repeated dose for 13 days; format: ADME, organism-based; parameters: route oral, dose 200 mg/kg/day, time 13 day; details: in vivo
[16] = AUC (0 to 24 hrs) in rat assessed as NOAEL at 200 mg/kg/day, po administered as repeated dose for 13 days; format: ADME, organism-based; parameters: route oral, time 13 day, dose 200 mg/kg/day; details: in vivo
[17] = Clearance in mouse at 1 mg/kg, iv and 5 mg/kg, po; format: ADME, organism-based; details: in vivo

`O=C(c1cccc(F)c1-c1ncccn1)N1[C@@H]2CC[C@H]1[C@H](Nc1cnc(C(F)(F)F)cn1)C2` gave a concentration at 0.5 h [1] of 188 ng/mL, a Vd [2] of 0.8 L/kg and a Cmax [3] of 15100 ng/mL. For the same compound, the Cmax [4] was 32900 ng/mL, the Papp B→A [5] was 64.4 ×10⁻⁶ cm/s and the clearance [6] was 17 mL/min/kg. The AUC at 144 h [7] was 62000 ng·h/mL, the concentration at 0.5 h [8] was 1190 ng/mL and the bioavailability [9] was 22%. For the same compound, the activity at 10 µM (PXR (NR1I2)) was 29%, the Cmax [10] was 2240 ng/mL and the Cmax [11] was 537 ng/mL. The Activity [12] was 100%, the Cmax [13] was 1370 ng/mL and the bioavailability [14] was 48%. It also gave a Ki (Orexin receptor type 2) of 700 nM, a Cmax [15] of 24800 ng/mL and an AUC at 312 h [16] of 36200 ng·h/mL. For the same compound, the clearance [17] was 21 mL/min/kg.

Reference: ChEMBL document CHEMBL4725448, “Substituted Azabicyclo[2.2.1]heptanes as Selective Orexin-1 Antagonists: Discovery of JNJ-54717793” (ACS Med Chem Lett, 2020)
